Active and inactive are the calls of the source. The calls are words filed in the database; no cut-off is given here.
How the values were obtained:
[1] = molecular target: T1, Histone-lysine N-methyltransferase, H3 lysine-79 specific (Homo sapiens, UniProt Q8TEK3); assay: Inhibition of N-terminal 6His-tagged human DOT1L (1 to 416 residues) expressed in Escherichia coli BL21(DE3) at 50 uM preincubated for 15 mins followed by [3H]-SAM addition measured after 120 mins by radioactive methylation assay
Procedure, shortened: (§1)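 DOT1L and compound preincubated 15 min at room temperature; oligonucleosome and 3H-SAM added; reaction 120 min at room temperature, stopped with cold SAM; transferred to 0.5% PEI-pretreated filter plate, washed 3× with water, read by liquid scintillation counting.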
Target sequence in this assay (Q8TEK3 whole entry, looked up, the tested form may be a part): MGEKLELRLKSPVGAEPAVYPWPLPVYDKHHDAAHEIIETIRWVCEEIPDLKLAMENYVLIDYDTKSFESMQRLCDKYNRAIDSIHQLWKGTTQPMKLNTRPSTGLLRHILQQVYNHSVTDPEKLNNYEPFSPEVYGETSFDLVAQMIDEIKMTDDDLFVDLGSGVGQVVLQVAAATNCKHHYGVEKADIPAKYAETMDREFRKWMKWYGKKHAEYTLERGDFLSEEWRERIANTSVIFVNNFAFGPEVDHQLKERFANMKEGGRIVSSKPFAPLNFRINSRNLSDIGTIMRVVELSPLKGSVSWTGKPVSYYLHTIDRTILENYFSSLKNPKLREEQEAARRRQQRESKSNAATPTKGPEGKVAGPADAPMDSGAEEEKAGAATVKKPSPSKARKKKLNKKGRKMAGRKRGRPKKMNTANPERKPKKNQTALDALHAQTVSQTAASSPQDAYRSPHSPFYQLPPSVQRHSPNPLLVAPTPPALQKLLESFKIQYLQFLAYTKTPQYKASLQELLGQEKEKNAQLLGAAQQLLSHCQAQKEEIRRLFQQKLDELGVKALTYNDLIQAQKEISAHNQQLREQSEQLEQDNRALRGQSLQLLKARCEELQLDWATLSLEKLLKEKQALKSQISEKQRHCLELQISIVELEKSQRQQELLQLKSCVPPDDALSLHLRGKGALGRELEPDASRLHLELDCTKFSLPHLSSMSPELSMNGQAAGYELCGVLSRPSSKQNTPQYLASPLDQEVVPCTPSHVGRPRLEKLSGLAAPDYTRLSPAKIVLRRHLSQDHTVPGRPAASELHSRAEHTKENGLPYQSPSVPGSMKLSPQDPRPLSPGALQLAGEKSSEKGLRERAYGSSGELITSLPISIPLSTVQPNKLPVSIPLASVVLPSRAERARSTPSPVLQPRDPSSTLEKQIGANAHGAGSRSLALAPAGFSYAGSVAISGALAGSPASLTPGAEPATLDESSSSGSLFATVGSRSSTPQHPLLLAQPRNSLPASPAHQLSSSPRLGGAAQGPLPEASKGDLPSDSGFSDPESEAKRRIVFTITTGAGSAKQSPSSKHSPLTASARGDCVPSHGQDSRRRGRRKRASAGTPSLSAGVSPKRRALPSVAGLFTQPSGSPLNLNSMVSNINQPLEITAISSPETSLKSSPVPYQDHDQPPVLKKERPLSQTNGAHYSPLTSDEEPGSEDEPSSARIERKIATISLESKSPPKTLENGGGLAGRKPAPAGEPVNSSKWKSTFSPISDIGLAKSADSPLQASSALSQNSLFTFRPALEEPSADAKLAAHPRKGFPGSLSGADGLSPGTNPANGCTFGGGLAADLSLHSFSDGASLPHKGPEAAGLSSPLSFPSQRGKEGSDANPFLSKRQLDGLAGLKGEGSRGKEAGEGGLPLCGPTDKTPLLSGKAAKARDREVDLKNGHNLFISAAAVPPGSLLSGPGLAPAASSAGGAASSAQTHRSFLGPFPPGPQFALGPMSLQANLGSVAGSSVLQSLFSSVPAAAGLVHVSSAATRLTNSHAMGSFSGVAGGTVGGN

[2] = molecular target: T1, Histone-lysine N-methyltransferase, H3 lysine-79 specific; assay: Inhibition of N-terminal 6His-tagged human DOT1L (1 to 416 residues) expressed in Escherichia coli BL21(DE3) at preincubated for 15 mins followed by [3H]-SAM addition measured after 120 mins by radioactive methylation assay; procedure, shortened: as §1
Target sequence in this assay (Q8TEK3 whole entry, the tested form may be a part): as the sequence (Q8TEK3 whole entry, looked up, the tested form may be a part) above

[3] = molecular target: T1, Histone-lysine N-methyltransferase, H3 lysine-79 specific; assay: Inhibition of N-terminal 6His-tagged human DOT1L (1 to 416 residues) expressed in Escherichia coli BL21(DE3) at 50 uM using histone H3 as substrate preincubated for 15 mins followed by SAM addition measured after 60 mins by AlphaLISA assay
Procedure, shortened: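 DOT1L (80 nM final) preincubated with compound 15 min at 25 °C; SAM 1 mM and oligonucleosomes 0.25 ng/μL added in 50 mM Tris-HCl pH 8.0, 150 mM NaCl, 3 mM MgCl2, 0.1% BSA, 60 min at 25 °C; stopped with high-salt buffer; H3K79me2 detected with anti-H3 acceptor beads, biotinylated antibody, then streptavidin donor beads.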
Target sequence in this assay (Q8TEK3 whole entry, looked up, the tested form may be a part): as above

[4] = molecular target: T1, Histone-lysine N-methyltransferase, H3 lysine-79 specific; assay: Inhibition of N-terminal 6His-tagged human DOT1L (1 to 416 residues) expressed in Escherichia coli BL21(DE3) at 50 and 100 uM preincubated for 15 mins followed by [3H]-SAM addition measured after 120 mins by radioactive methylation assay; procedure, shortened: as §1
Target sequence in this assay (Q8TEK3 whole entry, looked up, the tested form may be a part): as above

SMILES	inhibition [1]	other results
c1ccc(Cc2nn3c(Cn4nnc5ccccc54)nnc3s2)cc1	63%	IC50 [2]: 19.4 µM
Cc1ccccc1-c1nn2c(Cn3nnc4ccccc43)nnc2s1	55%	
Cc1nc2ccccc2n1Cc1nnc2sc(-c3ccc(F)c(Br)c3)nn12	49%	
Fc1ccc(-c2nn3c(Cn4nnc5ccccc54)nnc3s2)cc1	69%	IC50 [2]: 4.64 µM
c1ccc(OCc2nn3c(Cn4nnc5ccccc54)nnc3s2)cc1	43%	
c1ccc2c(c1)nnn2Cc1nnc2sc(-c3ccc4c(c3)OCCO4)nn12	66%	IC50 [2]: 8.4 µM
Cc1cccc(OCc2nn3c(Cn4nnc5ccccc54)nnc3s2)c1	50%	
Cc1ccccc1Cc1nnc2sc(-c3cccc(F)c3)nn12	27%	
c1ccc2c(c1)nnn2Cc1nnc2sc(C34CC5CC(CC(C5)C3)C4)nn12	38%	
COc1ccc(-c2nn3c(Cn4nnc5ccccc54)nnc3s2)cc1	54%	
Fc1cccc(-c2nn3c(Cc4ccccc4)nnc3s2)c1	33%	
CC(C)(C)c1ccc(-c2nn3c(Cn4nnc5ccccc54)nnc3s2)cc1	67%	IC50 [2]: 4.48 µM
Fc1cccc(-c2nn3c(CN4CCCCC4)nnc3s2)c1	6%	
CCc1nnc2sc(-c3cccc(F)c3)nn12	13%	
CCCc1nnc2sc(-c3cccc(F)c3)nn12	35%	
Fc1cccc(-c2nn3c(CSc4ccccc4)nnc3s2)c1	21%	
Fc1cccc(-c2nn3c(-c4cccc(F)c4)nnc3s2)c1	11%	
c1ccc2c(c1)nnn2Cc1nnc2sc(-c3ccc4c(c3)OCO4)nn12	65%	IC50 [2]: 3.96 µM
Brc1ccc(-c2nn3c(Cn4nnc5ccccc54)nnc3s2)cc1	50%	

SMILES	inhibition [1]	other results
Fc1cccc(-c2nn3c(CCc4ccccc4)nnc3s2)c1	18%	
CCOc1ccc(-c2nn3c(Cn4nnc5ccccc54)nnc3s2)cc1	50%	
Fc1cccc(-c2nn3c(Cc4ccccc4F)nnc3s2)c1	25%	
Cc1ccc(Cn2c(SCC(=O)N/N=C/c3ccc(O)cc3)nc3ccccc32)cc1		inhibition [3]: > 40%; inhibition [4]: Active
COc1ccccc1-c1nn2c(Cn3nnc4ccccc43)nnc2s1	55%	
c1coc(-c2nn3c(Cn4nnc5ccccc54)nnc3s2)c1	48%	
COc1cccc(-c2nn3c(Cn4nnc5ccccc54)nnc3s2)c1	70%	IC50 [2]: 6.47 µM
c1ccc(-c2nn3c(Cn4nnc5ccccc54)nnc3s2)nc1	53%	
Brc1cccc(-c2nn3c(Cn4cnc5ccccc54)nnc3s2)c1	62%	IC50 [2]: 4.09 µM
Fc1cccc(-c2nn3c(-c4ccccc4)nnc3s2)c1	15%	
COc1ccc(-c2nn3c(Cn4nnc5ccccc54)nnc3s2)cc1OC	56%	
Cc1ccc(-c2nn3c(Cn4cnc5ccccc54)nnc3s2)cc1C	72%	IC50 [2]: 17.4 µM
CCOc1cc(CNCc2ccc(C(=O)O)cc2)ccc1OCc1cccs1		inhibition [3]: > 40%; inhibition [4]: Active
Fc1cccc(-c2nn3c(Cn4cnc5ccccc54)nnc3s2)c1	57%	
CC(C)N(CCCNC(=O)Nc1ccc(C(C)(C)C)cc1)C[C@H]1O[C@@H](n2ccc3c(N)ncnc32)[C@H](O)[C@@H]1O		inhibition [3]: > 40%
c1ccc(-c2nn3c(Cn4cnc5ccccc54)nnc3s2)cc1	55%	
O=C1C/C(=N\Nc2nc(-c3cccc(O)c3)cs2)c2ccccc21		inhibition [3]: > 40%; inhibition [4]: Active
Cc1ccc(OCc2nn3c(Cn4nnc5ccccc54)nnc3s2)cc1	52%	
